Results from ChEMBL document CHEMBL4017520, “Discovery, Structure-Activity Relationship, and Antiparkinsonian Effect of a Potent and Brain-Penetrant Chemical Series of Positive Allosteric Modulators of Metabotropic Glutamate Receptor 4” (J Med Chem, 2017).
In brackets after ≈: the same amount, converted by molar mass. Activity calls are given as the source filed them. The calls are words filed in the database; no cut-off is given here.

Tests used:
[1] = biological target: Metabotropic glutamate receptor 4 (Homo sapiens, UniProt Q14833); test: Positive allosteric modulation of recombinant human mGlu4 receptor expressed in HEK293 cells co-expressing Gi/Gq assessed as increase in glutamate-induced calcium flux preincubated for 10 mins followed by glutamate addition measured for 3 mins by Fluo4-AM dye based fluorescence assay; assay type: functional, cell-based
[2] = Drug uptake in Sprague-Dawley rat brain at 10 mg/kg, po after 30 mins post dose administered as single dose by LC-MS/MS analysis; assay type: ADME, organism-based; conditions: read-out: Drug uptake
Outline: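 Rats given a single oral dose of 10 mg/kg. The first plasma sample was taken at 15 min, and sampling continued to 24 h postdose. Brain was sampled at 30 min. Values are the mean (±SEM) of 3 rats.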

[3] = Drug uptake in Sprague-Dawley rat brain at 10 mg/kg, po after 60 mins post dose administered as single dose by LC-MS/MS analysis; assay type: ADME, organism-based; conditions: read-out: Drug uptake
Outline: (§1)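 Rats given a single oral dose of 10 mg/kg. Brain concentrations were measured at 30, 60 and 90 min postdose, and brain AUC0–inf was determined. Values are the mean of three rats. Lower limit of quantification was 1 ng/mL.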

[4] = biological target: Metabotropic glutamate receptor 1 (Homo sapiens) (UniProt Q13255); test: Negative allosteric modulation of human mGlu1 receptor expressed in HEK293 cells co-expressing Gi/Gq assessed as reduction in EC20/EC80 glutamate-induced intracellular calcium level preincubated for 10 mins followed by glutamate addition measured for 3 mins by Fluo4-AM dye based fluorescence assay; assay type: functional, cell-based
Outline: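 HEK-293 cells transiently expressing human mGluR1 with a Gα15, Gqi9 or GqTOP G protein for calcium read-out; Fluo4-AM loaded. Compound added 10 min, then EC80 glutamate, fluorescence recorded 3 min; concentration–response over 20 concentrations, duplicate, three independent experiments.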

[5] = Thermodynamic solubility of the compound in water; assay type: physicochemical; conditions: read-out: Therm_solubility
Outline: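 Thermodynamic solubility measured in milli-Q water.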

[6] = Drug uptake in Sprague-Dawley rat brain at 10 mg/kg, po after 90 mins post dose administered as single dose by LC-MS/MS analysis; assay type: ADME, organism-based; conditions: read-out: Drug uptake; outline: as §1

Metabotropic glutamate receptor 4, sequence (Q14833 whole entry): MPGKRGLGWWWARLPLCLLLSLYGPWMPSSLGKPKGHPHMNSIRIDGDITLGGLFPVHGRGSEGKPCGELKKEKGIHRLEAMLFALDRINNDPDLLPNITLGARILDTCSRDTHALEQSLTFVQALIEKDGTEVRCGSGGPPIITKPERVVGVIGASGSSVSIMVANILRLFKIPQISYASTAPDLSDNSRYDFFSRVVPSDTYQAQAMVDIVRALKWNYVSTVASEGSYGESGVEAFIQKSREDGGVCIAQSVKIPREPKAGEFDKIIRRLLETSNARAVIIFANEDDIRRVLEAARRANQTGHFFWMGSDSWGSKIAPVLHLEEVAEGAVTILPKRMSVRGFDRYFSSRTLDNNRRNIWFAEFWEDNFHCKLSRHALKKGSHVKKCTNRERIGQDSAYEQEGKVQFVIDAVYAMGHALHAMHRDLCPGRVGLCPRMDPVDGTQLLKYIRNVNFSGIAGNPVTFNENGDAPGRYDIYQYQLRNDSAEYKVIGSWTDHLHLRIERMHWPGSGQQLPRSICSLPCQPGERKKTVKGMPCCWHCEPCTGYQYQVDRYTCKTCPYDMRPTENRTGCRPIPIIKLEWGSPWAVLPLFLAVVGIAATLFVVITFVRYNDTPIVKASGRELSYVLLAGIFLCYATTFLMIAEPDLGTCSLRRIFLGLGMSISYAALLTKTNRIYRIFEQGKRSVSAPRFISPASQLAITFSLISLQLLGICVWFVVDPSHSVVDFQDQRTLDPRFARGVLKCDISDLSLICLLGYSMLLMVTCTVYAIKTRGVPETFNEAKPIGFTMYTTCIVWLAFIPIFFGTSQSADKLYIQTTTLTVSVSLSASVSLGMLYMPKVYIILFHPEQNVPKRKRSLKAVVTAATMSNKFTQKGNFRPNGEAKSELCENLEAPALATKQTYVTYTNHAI
Metabotropic glutamate receptor 1 (Homo sapiens), sequence (Q13255 19-1194 limits assumed): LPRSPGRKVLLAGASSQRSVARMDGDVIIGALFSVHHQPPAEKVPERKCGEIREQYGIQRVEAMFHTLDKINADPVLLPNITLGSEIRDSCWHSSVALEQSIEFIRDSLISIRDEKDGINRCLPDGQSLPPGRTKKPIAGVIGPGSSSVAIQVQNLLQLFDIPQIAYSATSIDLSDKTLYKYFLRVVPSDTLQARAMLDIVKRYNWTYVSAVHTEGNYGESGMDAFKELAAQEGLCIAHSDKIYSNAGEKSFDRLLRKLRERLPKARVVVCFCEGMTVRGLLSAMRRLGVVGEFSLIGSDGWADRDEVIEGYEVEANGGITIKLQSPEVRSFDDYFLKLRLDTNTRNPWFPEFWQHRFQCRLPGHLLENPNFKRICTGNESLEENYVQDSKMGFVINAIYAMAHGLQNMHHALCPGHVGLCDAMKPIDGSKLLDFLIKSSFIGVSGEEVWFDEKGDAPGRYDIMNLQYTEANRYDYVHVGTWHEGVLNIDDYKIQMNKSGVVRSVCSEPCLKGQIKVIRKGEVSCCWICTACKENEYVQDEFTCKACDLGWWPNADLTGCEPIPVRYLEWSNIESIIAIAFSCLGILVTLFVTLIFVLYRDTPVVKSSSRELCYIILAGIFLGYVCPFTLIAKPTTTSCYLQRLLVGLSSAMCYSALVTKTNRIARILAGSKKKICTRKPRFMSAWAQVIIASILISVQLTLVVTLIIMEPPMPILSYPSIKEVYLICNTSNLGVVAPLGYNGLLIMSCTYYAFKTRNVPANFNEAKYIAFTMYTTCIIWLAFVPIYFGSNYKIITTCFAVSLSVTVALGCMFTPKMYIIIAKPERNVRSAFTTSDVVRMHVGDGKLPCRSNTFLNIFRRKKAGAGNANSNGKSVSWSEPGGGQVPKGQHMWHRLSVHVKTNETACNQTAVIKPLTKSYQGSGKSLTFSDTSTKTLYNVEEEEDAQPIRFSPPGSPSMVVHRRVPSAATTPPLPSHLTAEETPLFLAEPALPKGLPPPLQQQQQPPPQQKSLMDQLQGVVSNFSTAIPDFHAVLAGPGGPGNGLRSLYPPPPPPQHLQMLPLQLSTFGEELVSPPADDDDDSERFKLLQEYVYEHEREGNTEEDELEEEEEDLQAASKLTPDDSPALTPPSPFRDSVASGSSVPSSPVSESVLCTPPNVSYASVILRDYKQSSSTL

O/N=c1\cc(-c2cc3ccccc3cn2)oc2ccc(C(F)(F)F)cc12
EC50 ([1]; read-out: EC50): 2470 nM

O/N=c1\cc(-c2cc3sccc3cn2)oc2ccc(O[C@@H]3CCN(c4ccncn4)C3)cc12
EC50 ([1]; read-out: EC50): 17 nM | concentration at 0.5 h [2]: 20 ng/g | concentration at 1 h [3]: 9.5 ng/g

Cc1cc(CCCOc2ccc3oc(-c4cc5cccn5cn4)c/c(=N\O)c3c2)ccn1
EC50 ([1]; read-out: EC50): 19 nM | concentration at 0.5 h [2]: 77.3 ng/g | concentration at 1 h [3]: 82.5 ng/g

CN(C)C1CCN(CCOc2ccc3oc(-c4cc5cccn5cn4)c/c(=N\O)c3c2)CC1
EC50 ([1]; read-out: EC50): 165 nM | concentration at 0.5 h [2]: 2.8 ng/g | concentration at 1 h [3]: 2.9 ng/g

O/N=c1\cc(/C=C/c2ccccc2)oc2ccccc12
EC50 ([1]; read-out: EC50): 14200 nM

O=C(Nc1ccccc1)[C@]12C[C@H]1/C(=N\O)c1ccccc1O2
Activity [4]: Active

Cn1c(-c2c/c(=N\O)c3ccccc3o2)cc2ccccc21
EC50 ([1]; hek293): Not Active

O/N=c1\cc(-c2cc3cccn3cn2)oc2ccc(OCCN3CCC(F)(F)CC3)cc12
EC50 ([1]; read-out: EC50): 150 nM

O/N=c1\cc(-c2cc3cnccc3cn2)oc2ccccc12
EC50 ([1]; read-out: EC50): 1270 nM

O/N=c1\cc(-c2cc3ccccc3cn2)oc2cc(Br)ccc12
EC50 ([1]; read-out: EC50): 1720 nM

COc1ccc2oc(-c3cc4ccccc4cn3)c/c(=N\O)c2c1
EC50 ([1]; read-out: EC50): 1390 nM

COc1ccc2/c(=N/O)cc(-c3cc4ccccc4cn3)oc2c1
EC50 ([1]; read-out: EC50): 1160 nM

COCCOc1ccc2oc(-c3cc4ccccc4cn3)c/c(=N\O)c2c1
EC50 ([1]; read-out: EC50): 750 nM

COCCOc1ccc2oc(-c3cc4cccn4cn3)c/c(=N\O)c2c1
EC50 ([1]; read-out: EC50): 160 nM | solubility thermodynamic [5]: 16.3 µM (≈ 5.73 µg/mL)

O/N=c1\cc(-c2ccc3ccccc3n2)oc2ccccc12
EC50 ([1]; hek293): Not Active

O/N=c1\cc(-c2cc3sccc3cn2)oc2ccccc12
EC50 ([1]; read-out: EC50): 200 nM

Cc1ncccc1N1CCC(Cc2ccc3oc(-c4cc5sccc5cn4)c/c(=N\O)c3c2)CC1
EC50 ([1]; read-out: EC50): 4 nM | concentration at 0.5 h [2]: 7.4 ng/g | concentration at 1 h [3]: < 1 ng/g

CN1CCN(CCOc2ccc3oc(-c4cc5ccccc5cn4)c/c(=N\O)c3c2)CC1
EC50 ([1]; read-out: EC50): 9840 nM

O/N=c1\cc(-c2cc3ccccc3cn2)oc2ccc(C3CC3)cc12
EC50 ([1]; read-out: EC50): 1010 nM

O/N=c1\cc(-c2cc3ccccc3cn2)oc2cc(CCc3ccccc3)ccc12
EC50 ([1]; read-out: EC50): 1740 nM

O/N=c1\cc(-c2cc3ccccc3cn2)oc2ccc(OC(F)(F)F)cc12
EC50 ([1]; read-out: EC50): 1630 nM

O/N=c1\cc(-c2cc3ccccc3cn2)oc2ccc(Br)cc12
EC50 ([1]; read-out: EC50): 690 nM

Cc1c(-c2cc3ccccc3cn2)oc2ccccc2/c1=N/O
EC50 ([1]; hek293): Not Active

O/N=c1\cc(-c2cc3cccn3cn2)oc2ccc(OCCCc3cccnc3)cc12
EC50 ([1]; read-out: EC50): 50 nM | concentration at 0.5 h [2]: 3.4 ng/g | concentration at 1 h [3]: 2.3 ng/g

Cl.O/N=c1\cc(-c2cc3cccn3cn2)oc2ccc(OCCN3CCOCC3)cc12
solubility thermodynamic [5]: 10600 µM

O/N=c1\cc(-c2cc3cccn3cn2)oc2ccc(OCCN3CCCC3)cc12
EC50 ([1]; read-out: EC50): 2340 nM

O/N=c1\cc(-c2cc3sccc3cn2)oc2ccc(CCCN3CCC(F)(F)CC3)cc12
EC50 ([1]; read-out: EC50): 106 nM | concentration at 0.5 h [2]: 157 ng/g | concentration at 1.5 h [6]: 100 ng/g | concentration at 1 h [3]: 201 ng/g

O/N=c1\cc(-c2cc3ccccc3s2)oc2ccccc12
EC50 ([1]; hek293): Not Active

CON=c1cc(-c2cc3ccccc3cn2)oc2ccccc12
EC50 ([1]; hek293): Not Active

O/N=c1\cc(-c2cc3sccc3cn2)oc2ccc(OCCN3CCOCC3)cc12
EC50 ([1]; read-out: EC50): 35 nM | concentration at 0.5 h [2]: 408 ng/g | concentration at 1.5 h [6]: 281 ng/g | concentration at 1 h [3]: 521 ng/g

O/N=c1\cc(-c2cc3ccsc3cn2)oc2ccccc12
EC50 ([1]; read-out: EC50): 130 nM

O/N=c1\cc(-c2cc3cc[nH]c3cn2)oc2ccccc12
EC50 ([1]; read-out: EC50): 50 nM

CN1CCN(CCOc2ccc3oc(-c4cc5cccn5cn4)c/c(=N\O)c3c2)CC1
EC50 ([1]; read-out: EC50): 1710 nM

O/N=c1\cc(-c2ccc3ncccc3c2)oc2ccccc12
EC50 ([1]; read-out: EC50): 6990 nM

Cc1ccc2oc(-c3cc4ccccc4cn3)c/c(=N\O)c2c1
EC50 ([1]; read-out: EC50): 980 nM

O/N=c1\cc(-c2cc3cccn3cn2)oc2ccccc12
EC50 ([1]; read-out: EC50): 110 nM | solubility thermodynamic [5]: 0.2 µM (≈ 0.0555 µg/mL)

Cn1ccc2cc(-c3c/c(=N\O)c4ccccc4o3)ncc21
EC50 ([1]; read-out: EC50): 860 nM

O/N=c1\cc(-c2cc3sccc3cn2)oc2ccc(OCCN3CCC(F)(F)CC3)cc12
EC50 ([1]; read-out: EC50): 90 nM | concentration at 0.5 h [2]: 239 ng/g | concentration at 1.5 h [6]: 194 ng/g | concentration at 1 h [3]: 207 ng/g

O/N=c1\cc(-c2cc3ccccc3cn2)oc2c(Cl)cccc12
EC50 ([1]; hek293): Not Active

O/N=c1\cc(-c2cnc3ccccc3c2)oc2ccccc12
EC50 ([1]; read-out: EC50): 3960 nM

O/N=c1\cc(-c2cc3ccccc3[nH]2)oc2ccccc12
EC50 ([1]; read-out: EC50): > 30000 nM

COCCOc1ccc2/c(=N/O)cc(-c3cc4ccccc4cn3)oc2c1
EC50 ([1]; read-out: EC50): 3010 nM

O/N=c1\cc(-c2cc3sccc3cn2)oc2ccc(OC3CN(c4cccnc4)C3)cc12
EC50 ([1]; read-out: EC50): 4 nM | concentration at 0.5 h [2]: 33.4 ng/g | concentration at 1 h [3]: 26.7 ng/g

CC(=O)N1CCC(Oc2ccc3oc(-c4cc5cccn5cn4)c/c(=N\O)c3c2)CC1
EC50 ([1]; read-out: EC50): 10 nM | concentration at 0.5 h [2]: 24.1 ng/g | concentration at 1 h [3]: 12.1 ng/g

CN(C)C(=O)N1CC(Oc2ccc3oc(-c4cc5cccn5cn4)c/c(=N\O)c3c2)C1
EC50 ([1]; read-out: EC50): 35 nM | concentration at 0.5 h [2]: 25.5 ng/g | concentration at 1 h [3]: 8.8 ng/g

O/N=c1\cc(-c2ccc3ccccc3c2)oc2ccccc12
EC50 ([1]; hek293): Not Active

O/N=c1\cc(-c2cc3ccccc3o2)oc2ccccc12
EC50 ([1]; read-out: EC50): > 30000 nM

O/N=c1\cc(-c2ccn3ccnc3c2)oc2ccccc12
EC50 ([1]; hek293): Not Active

O/N=c1\cc(-c2cc3ncccc3cn2)oc2ccccc12
EC50 ([1]; read-out: EC50): 240 nM

CN1CCCC12CCN(CCOc1ccc3oc(-c4cc5sccc5cn4)c/c(=N\O)c3c1)CC2
EC50 ([1]; read-out: EC50): 60 nM | concentration at 0.5 h [2]: < 1 ng/g | concentration at 1 h [3]: < 1 ng/g

Cc1cc(C)n2cnc(-c3c/c(=N\O)c4ccccc4o3)cc12
EC50 ([1]; hek293): Not Active

O/N=c1\cc(-c2cc3sccc3cn2)oc2ccc(CCCN3CCC(F)(F)C3)cc12
EC50 ([1]; read-out: EC50): 25 nM | concentration at 0.5 h [2]: 275 ng/g | concentration at 1.5 h [6]: 137 ng/g | concentration at 1 h [3]: 197 ng/g

CC(=O)N1CCC(COc2ccc3oc(-c4cc5sccc5cn4)c/c(=N\O)c3c2)CC1
EC50 ([1]; read-out: EC50): 6 nM | concentration at 0.5 h [2]: 10.7 ng/g | concentration at 1 h [3]: 6.5 ng/g

CC(=O)N1CC(Oc2ccc3oc(-c4cc5sccc5cn4)c/c(=N\O)c3c2)C1
EC50 ([1]; read-out: EC50): 53 nM | concentration at 0.5 h [2]: < 1 ng/g | concentration at 1 h [3]: < 1 ng/g

O/N=c1\cc(-c2cn3cccc3cn2)oc2ccccc12
EC50 ([1]; read-out: EC50): 280 nM

O/N=c1\cc(-c2cc3ccccc3cn2)oc2ccccc12
EC50 ([1]; read-out: EC50): 310 nM

O/N=c1\cc(-c2cc3sccc3cn2)oc2ccc(NC3CCN(c4ccncn4)CC3)cc12
EC50 ([1]; read-out: EC50): 53 nM | concentration at 1 h [3]: < 1 ng/g

O/N=c1\cc(-c2cnc3ccccc3n2)oc2ccccc12
EC50 ([1]; hek293): Not Active

O=c1cc(-c2cc3ccccc3cn2)oc2ccccc12
EC50 ([1]; hek293): Not Active

CN1CCN(CCCNc2ccc3oc(-c4cc5ccccc5cn4)c/c(=N\O)c3c2)CC1
EC50 ([1]; read-out: EC50): 5260 nM
